Assays:
[1] = system: C‐terminal domain of the HCoV‐229E N protein; test: Sedimentation velocity analytical ultracentrifugation: self-association; type: binding; conditions: N245–389 in the absence of the C‐terminal tail peptide
How it was run: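 C-terminal His6-tagged N-protein domain (residues 245–389) was bacterially expressed (1 mM IPTG, 37 °C, 6 h) and purified on Ni–NTA. Runs were at 20 °C and 42,000 rpm, read at 280 nm every 420 s, at 50, 30 and 10 μM protein in 50 mM Tris–HCl pH 7.5, 150 mM NaCl, 0.1% β-mercaptoethanol. Data were fit to a continuous size distribution (0.1–20.0 S).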

[2] = Secondary structural content by CD spectroscopy; type: physicochemical; conditions: 25 °C, protein 5 μM, 50 mM Tris–HCl pH 7.5, 150 mM NaCl, 0.1% β‐mercaptoethanol, CDSSTR
[3] = type: physicochemical; conditions: CD at 220 nm, protein 7 μM, 50 mM Tris–HCl pH 7.5, 150 mM NaCl, 0.1% β‐mercaptoethanol

| Molecule | S-value of dimer ([1]; 20 °C, dimer) | S-value of octamer ([1]; 20 °C, octamer) | S-value of tetramer ([1]; 20 °C, tetramer) | molecular mass corresponding to S-value, dimer ([1]; dimer) | molecular mass corresponding to S-value, octamer ([1]; octamer) | molecular mass corresponding to S-value, tetramer ([1]; tetramer) | Disordered (random coil) content [2] | Helix content [2] | Sheet content [2] | Turn content [2] | melting temperature (Tm) [3] |
| --- | --- | --- | --- | --- | --- | --- | --- | --- | --- | --- | --- |
| N245–389: truncated C‐terminal domain of the HCoV‐229E N protein, extended C‐terminal tail that includes residue 389 (protein, left off: His6, C-terminal, state not stated) QKPRWKRQPNDDVTSNVTQCFGPRDLDHNFGSAGVVANGVKAKGYPQFAELVPSTAAMLFDSHIVSKESGNTVVLTFTTRVTVPKDHPHLGKFLEELNAFTREMQQHPLLNPSALEFNPSQTSPATAEPVRDEVSIETDIIDEVN | approximately 2.85 | ~7.75 | ~5.30 | 31 kDa | 131 kDa | 69 kDa | 13% | 45% | 26% | 16% | above 70 °C |
| N245–376: truncated C‐terminal domain of the HCoV‐229E N protein, extended C‐terminal tail that includes residue 376 (protein, left off: His6, C-terminal, state not stated) QKPRWKRQPNDDVTSNVTQCFGPRDLDHNFGSAGVVANGVKAKGYPQFAELVPSTAAMLFDSHIVSKESGNTVVLTFTTRVTVPKDHPHLGKFLEELNAFTREMQQHPLLNPSALEFNPSQTSPATAEPVRD |  |  |  |  |  |  | 15% | 47% | 22% | 16% | 36.7 °C |
| N245–370: truncated C‐terminal domain of the HCoV‐229E N protein, extended C‐terminal tail that includes residue 370 (protein, left off: His6, C-terminal, state not stated) QKPRWKRQPNDDVTSNVTQCFGPRDLDHNFGSAGVVANGVKAKGYPQFAELVPSTAAMLFDSHIVSKESGNTVVLTFTTRVTVPKDHPHLGKFLEELNAFTREMQQHPLLNPSALEFNPSQTSPAT |  |  |  |  |  |  | 17% | 46% | 23% | 14% | 36.2 °C |
| N245–382: truncated C‐terminal domain of the HCoV‐229E N protein, extended C‐terminal tail that includes residue 382 (protein, left off: His6, C-terminal, state not stated) QKPRWKRQPNDDVTSNVTQCFGPRDLDHNFGSAGVVANGVKAKGYPQFAELVPSTAAMLFDSHIVSKESGNTVVLTFTTRVTVPKDHPHLGKFLEELNAFTREMQQHPLLNPSALEFNPSQTSPATAEPVRDEVSIET |  |  |  |  |  |  | 13% | 43% | 25% | 19% | above 70 °C |

From article PMC7089611 (Febs Letters, 2012)
